# Measured values reported in publication PMC2682635 (Psychopharmacology, 2009).
# Several values for one entry are separate records, joined by “and”; a condition that tells them apart may be missing. Equal entries are not always repeated. Where two headings read alike, the source gives them in different places.
# Tests used:
# [1] = tested on: baboons; assay: Food-maintained operant behavior procedure; type: in vivo, Papio anubis
# Summary of the method: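 Test compound or vehicle was diluted in water to 150 ml total and infused intragastrically. Sessions started at 9:00 am right after dosing. Food pellets were available 20 h/day on a fixed-ratio schedule via a Lindsley operandum. Pellets earned were counted in ten 2-h bins up to 20 h. Analysis was repeated-measures two-way ANOVA (dose × time), p<0.05.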
# [2] = tested on: baboons; assay: Fine-motor task; type: in vivo, Papio anubis
# [3] = tested on: baboons; assay: 30-min continuous behavioral observation session; type: in vivo, Papio anubis; details: 60 to 90 min after drug
# [4] = tested on: baboons; assay: Paper and pencil behavioral checklists; type: in vivo, Papio anubis
# [5] = baboon
# [6] = tested on: rhesus monkeys; details: food-maintained operant procedure; ref McMahon et al. 2003; cited from earlier work
# [7] = in vivo; details: plasma, po
# [8] = cited from earlier work; for Mean maximum concentration of GHB in plasma: human, 50 mg/kg GHB
# [9] = humans, 25 mg/kg 1,4-BD; ref Thai et al. 2006; cited from earlier work
# [10] = tested on: baboons; details: 4 h after administration; reanalyzed data; ref Goodwin et al. 2005; cited from earlier work
# [11] = tested on: baboons; details: ref Goodwin et al. 2005, cited from earlier work
# [12] = tested on: humans; details: ref Carter et al. 2006; cited from earlier work
# [13] = Pharmacokinetics: GHB in plasma after intragastric GHB, GBL or 1,4-BD; details: for Mean maximum concentration of GHB in plasma: baboon, ±SD
# [14] = humans, 25 mg/kg 1,4-BD, ref Thai et al. 2006
compound,measurement,setting,value
"OCCCCO [1,4-BD, 1,4-butanediol]",Food-maintained behavior compared to vehicle,"[1]; 56 mg/kg, 4 h after administration, p<0.05",increases
same,Food-maintained behavior compared to vehicle,"[1]; 180 mg/kg, 2 h after administration, p<0.001",decreased
same,Food-maintained behavior compared to vehicle,"[1]; 180 mg/kg, 4 h after administration",decreased
same,Food-maintained behavior compared to vehicle,"[1]; 240 mg/kg, 2 h postadministration, p<0.001",decreased
same,Food-maintained behavior compared to vehicle,"[1]; 240 mg/kg, 4 h postadministration, p<0.05",decreased
same,Time food-maintained behavior was suppressed after administration,[1]; high doses,4 h
same,Duration to complete the fine-motor task,"[2]; 180 mg/kg, 60 min postadministration, p<0.001",significantly increased
same,Duration to complete the fine-motor task,"[2]; 180 mg/kg, 120 min postadministration, p<0.001",significantly increased
same,Completion of the fine-motor task,[2]; 240 mg/kg,all subjects failed to complete the task within the maximum time of 120 s
same,Duration to complete the fine-motor task,"[2]; 240 mg/kg, 120 min postadministration, p<0.001",significantly increased
same,Duration to complete the fine-motor task,"[2]; any dose, 30-min postadministration",did not alter
same,Frequency of scratch/groom compared to vehicle,[3]; 56 mg/kg,increased
same,Frequency of ataxia compared to vehicle,[3]; 180 mg/kg,significantly increased
same,Frequency of scratch/groom compared to vehicle,[3]; 180 mg/kg,increased
same,Frequency of tremor/jerks compared to vehicle,[3]; 180 mg/kg,significantly increased
same,Frequency of vomit/retch compared to vehicle,[3]; 180 mg/kg,significantly increased
same,Duration of lip droop compared to vehicle,[3]; 240 mg/kg,significantly increased
same,Frequency of ataxia compared to vehicle,[3]; 240 mg/kg,significantly increased
same,Frequency of tremor/jerks compared to vehicle,[3]; 240 mg/kg,significantly increased
same,Frequency of vomit/retch compared to vehicle,[3]; 240 mg/kg,significantly increased
same,Time lying down compared to vehicle,[3]; 240 mg/kg,significantly increased
same,"Duration of effects in ≥50% of subjects, ataxia",[4]; 180 mg/kg IG,4.0 h
same,"Duration of effects in ≥50% of subjects, lip droop",[4]; 180 mg/kg IG,2.5 h
same,"Duration of effects in ≥50% of subjects, tremor/jerk",[4]; 180 mg/kg IG,5.0 h
same,"Duration of effects in ≥50% of subjects, vomit",[4]; 180 mg/kg IG,2.5 h
same,"Number of subjects at maximal effect, ataxia",[4]; 180 mg/kg IG,4/4
same,"Number of subjects at maximal effect, lip droop",[4]; 180 mg/kg IG,2/4
same,"Number of subjects at maximal effect, tremor/jerk",[4]; 180 mg/kg IG,4/4
same,"Number of subjects at maximal effect, vomit",[4]; 180 mg/kg IG,3/4
same,"Recovery of baseline (100% of subjects), ataxia",[4]; 180 mg/kg IG,7.0 h
same,"Recovery of baseline (100% of subjects), lip droop",[4]; 180 mg/kg IG,4.0 h
same,"Recovery of baseline (100% of subjects), tremor/jerk",[4]; 180 mg/kg IG,7.5 h
same,"Recovery of baseline (100% of subjects), vomit",[4]; 180 mg/kg IG,7.5 h
same,"Time to maximal effects, ataxia",[4]; 180 mg/kg IG,2.0 h
same,"Time to maximal effects, lip droop",[4]; 180 mg/kg IG,2 h and 2.0 h
same,"Time to maximal effects, tremor/jerk",[4]; 180 mg/kg IG,1.0 h
same,"Time to maximal effects, vomit",[4]; 180 mg/kg IG,2.5 h
same,"Duration of effects in ≥50% of subjects, ataxia",[4]; 240 mg/kg IG,4.0 h
same,"Duration of effects in ≥50% of subjects, lip droop",[4]; 240 mg/kg IG,3.5 h
same,"Duration of effects in ≥50% of subjects, tremor/jerk",[4]; 240 mg/kg IG,6.0 h
same,"Duration of effects in ≥50% of subjects, vomit",[4]; 240 mg/kg IG,1.0 h
same,"Number of subjects at maximal effect, ataxia",[4]; 240 mg/kg IG,4/4
same,"Number of subjects at maximal effect, lip droop",[4]; 240 mg/kg IG,3/4
same,"Number of subjects at maximal effect, tremor/jerk",[4]; 240 mg/kg IG,4/4
same,"Number of subjects at maximal effect, vomit",[4]; 240 mg/kg IG,3/4
same,"Recovery of baseline (100% of subjects), ataxia",[4]; 240 mg/kg IG,6.0 h
same,"Recovery of baseline (100% of subjects), lip droop",[4]; 240 mg/kg IG,5.0 h
same,"Recovery of baseline (100% of subjects), tremor/jerk",[4]; 240 mg/kg IG,8.0 h
same,"Recovery of baseline (100% of subjects), vomit",[4]; 240 mg/kg IG,7.5 h
same,"Time to maximal effects, ataxia",[4]; 240 mg/kg IG,2.0 h
same,"Time to maximal effects, lip droop",[4]; 240 mg/kg IG,1−2 h and 1 h and 1.0 h
same,"Time to maximal effects, tremor/jerk",[4]; 240 mg/kg IG,2.0 h
same,"Time to maximal effects, vomit",[4]; 240 mg/kg IG,1.0 h
same,Time at which lip droop continued in half of the subjects,[4]; 180 and 240 mg/kg,2.5−3.5 h
same,Time postadministration by which lip droop was no longer observed,[4]; 180 and 240 mg/kg,≤ 5 h
same,"Return to baseline for all observed behavioral effects, time postadministration","[4]; baboon (Papio anubis), in vivo, oral",7−8 h
same,"Maximum concentrations of 1,4-BD (range)","[5]; 32 mg/kg 1,4-BD",0.48 to 0.69 µg/mL
same,"T1/2 for GHB in plasma relative to T1/2 of 1,4-BD (fold longer)","[5]; 100 mg/kg 1,4-BD",five
same,"T1/2 for GHB in plasma relative to T1/2 of 1,4-BD (fold longer)","[5]; 180 mg/kg 1,4-BD",sevenfold
same,Time after administration at which response rate was decreased,[6],150 min
same,AUC,"[7]; monkey, 32 mg/kg",33.4 µM·h
same,Cmax,"[7]; monkey, 32 mg/kg",5.3 to 7.7 µM
same,half-life,"[7]; monkey, 32 mg/kg",4.13 h
same,AUC,"[7]; monkey, 100 mg/kg",612 µM·h
same,Cmax,"[7]; monkey, 100 mg/kg",47.8 to 590 µM
same,half-life,"[7]; monkey, 100 mg/kg",0.589 h
same,AUC,"[7]; monkey, 180 mg/kg",942 µM·h
same,Cmax,"[7]; monkey, 180 mg/kg",289 to 1100 µM
same,half-life,"[7]; monkey, 180 mg/kg",0.711 h
same,Tmax,[7],0.5 h
same,half-life,[7]; 100 mg/kg,< 1 h
same,half-life,[7]; 180 mg/kg,< 1 h
same,"Maximum concentration of GHB, range",[8]; [14],22.2−85.7 μg/ml
same,Mean maximum concentration of GHB,[8]; [14],45.6 µg/mL
same,"Maximum concentration of 1,4-BD, range",[9],0.33−14.4 μg/ml
same,"Mean maximum concentration of 1,4-BD",[9],3.84 µg/mL
"O=C(O)CCCO [GHB, Gamma-hydroxybutyrate]",Food-maintained behavior compared to vehicle,[10],not significantly altered
same,Duration to complete the fine-motor task,"[11]; 180−420 mg/kg, 120 min postadministration",increased
same,Duration to complete the fine-motor task,"[11]; any dose tested, 60 min postadministration",did not alter
same,Time of maximal drug effects postadministration,[12],1−2 h
same,"Maximum concentration of GHB, range","[8]; human subjects, total doses of 3−4.5 g GHB (i.e., 42.8 mg/kg), ref Scharf et al. 1998",30 to 103 µg/mL
same,Mean maximum concentration of GHB in plasma,[8]; ref Abanades et al. 2007,83.1 (+10.7 SD) μg/ml
same,Mean maximum concentration of GHB in plasma,[8]; ref Palatini et al. 1993,20 µg/mL
same,Mean maximum concentration of GHB in plasma,[13]; 32 mg/kg GHB,18.46 (±8.66 SD) μg/ml
same,Mean maximum concentration of GHB in plasma,[13]; 100 mg/kg GHB,72.2 (±15.73 SD) μg/ml
same,AUC,"[13]; monkey, plasma, po, 320 mg/kg",4580 µM·h
same,Cmax,"[13]; monkey, plasma, po, 320 mg/kg",598 to 1940 µM
same,half-life,"[13]; monkey, plasma, po, 320 mg/kg",12.2 h
same,Tmax,"[13]; plasma, po, 320 mg/kg",6 h
